{"source": "ChEMBL document CHEMBL1240363", "about": "“Pharmacokinetics of ertapenem following intravenous and subcutaneous infusions in patients” (Antimicrob Agents Chemother, 2010)", "key": {"[1]": {"tested_on": "Homo sapiens", "assay": "Ratio of AUC (0 to 24 hrs) in sc dosed patient with bacterial infection to AUC (0 to 24 hrs) in iv dosed patient with bacterial infection", "format": "ADME, organism-based", "conditions": "in vivo", "in_short": "(§1)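 Six infected patients received ertapenem 1 g once daily, infused over 30 min: first i.v. via a central vein, then s.c. into the anterior thigh for one day. Arterial plasma was sampled over 24 h at steady state (i.v. on days 4–7). Plasma was stabilized 1:1 at pH 6.5 and assayed by LC-MS/MS. Total concentrations were fitted with compartmental models (1/y weighting), giving Cmax, tmax, t1/2, AUC0-24, CL and Vss as mean ± SD.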"}, "[2]": {"assay": "Volume of distribution at steady state in patient with bacterial infection at 1 gm, iv administered at 30 mins regimen for 24 hrs by LC/MS/MS analysis", "conditions": "human, in vivo, read-out: Vdss"}, "[3]": {"assay": "fT>MIC methicillin-resistant Staphylococcus aureus-infected kinetic model", "format": "functional"}, "[4]": {"assay": "fT>MIC […]-infected kinetic model", "format": "functional"}, "[5]": {"assay": "Cmax in patient with bacterial infection at 1 gm[…], sc administered at 30 mins regimen for 24 hrs by LC/MS/MS analysis", "format": "ADME, organism-based", "design": "route subcutaneous", "conditions": "human, in vivo", "in_short": "as §1"}, "[6]": {"assay": "Clearance in patient with bacterial infection at 1 gm[…], iv administered at 30 mins regimen for 24 hrs by LC/MS/MS analysis", "format": "ADME, organism-based", "conditions": "human, in vivo", "in_short": "as §1"}, "[7]": {"assay": "Tmax in patient with bacterial infection at 1 gm[…], sc administered at 30 mins regimen for 24 hrs by LC/MS/MS analysis", "format": "ADME, organism-based", "conditions": "human, in vivo", "in_short": "as §1"}, "[8]": {"assay": "fT>MIC […] Escherichia coli-infected kinetic model", "format": "functional"}, "[9]": {"assay": "fT>MIC […] Klebsiella pneumoniae-infected kinetic model", "format": "functional"}, "[10]": {"assay": "Tmax in patient with bacterial infection at 1 gm[…], iv administered at 30 mins regimen for 24 hrs by LC/MS/MS analysis", "format": "ADME, organism-based", "conditions": "human, in vivo", "in_short": "as §1"}, "[11]": {"assay": "Half life in patient with bacterial infection at […], sc administered at 30 mins regimen for 24 hrs by LC/MS/MS analysis", "format": "ADME, organism-based", "conditions": "human, in vivo", "in_short": "as §1"}, "[12]": {"assay": "Cmax in patient with bacterial infection at 1 gm[…], iv administered at 30 mins regimen for 24 hrs by LC/MS/MS analysis", "format": "ADME, organism-based", "design": "route intravenous", "conditions": "human, in vivo", "in_short": "as §1"}, "[13]": {"assay": "Half life in patient with bacterial infection at […], iv administered at 30 mins regimen for 24 hrs by LC/MS/MS analysis", "format": "ADME, organism-based", "conditions": "human, in vivo", "in_short": "as §1"}}, "data": [{"smiles": "C[C@@H](O)[C@H]1C(=O)N2C(C(=O)O)=C(S[C@@H]3CN[C@H](C(=O)Nc4cccc(C(=O)O)c4)C3)[C@H](C)[C@H]12", "note": "[ERTAPENEM]", "values": [{"measurement": "Ratio AUC", "setting": "[1]", "result": 0.99}, {"measurement": "Vd", "setting": "[2]", "result": 16.1, "unit": "L"}, {"measurement": "fT>MIC", "setting": "[3]", "result": 30, "unit": "%"}, {"measurement": "fT>MIC", "setting": "[4]", "result": 30, "unit": "%"}, {"measurement": "Cmax", "setting": "[5]", "result": 43, "unit": "µg/mL"}, {"measurement": "clearance", "setting": "[6]", "result": 63.3, "unit": "mL/min"}, {"measurement": "Tmax", "setting": "[7]", "result": 2.7, "unit": "h"}, {"measurement": "fT>MIC", "setting": "[8]", "result": 30, "unit": "%"}, {"measurement": "fT>MIC", "setting": "[9]", "result": 30, "unit": "%"}, {"measurement": "Tmax", "setting": "[10]", "result": 0.5, "unit": "h"}, {"measurement": "half-life", "setting": "[11]", "result": 5.4, "unit": "h"}, {"measurement": "Cmax", "setting": "[12]", "result": 115, "unit": "µg/mL"}, {"measurement": "half-life", "setting": "[13]", "result": 3.9, "unit": "h"}]}]}
